≈ marks a conversion by molar mass, not a printed value. Blank lines part the entries; values can stand above or below the molecule they belong to.
Experiments:
Estrogen receptor [1] = target: T1, Estrogen receptor (Homo sapiens, UniProt P03372); experiment: Binding affinity to recombinant human GST-tagged ERalpha LBD expressed in baculovirus-infected insect cells by lantha screen assay
T1 sequence (P03372 whole entry): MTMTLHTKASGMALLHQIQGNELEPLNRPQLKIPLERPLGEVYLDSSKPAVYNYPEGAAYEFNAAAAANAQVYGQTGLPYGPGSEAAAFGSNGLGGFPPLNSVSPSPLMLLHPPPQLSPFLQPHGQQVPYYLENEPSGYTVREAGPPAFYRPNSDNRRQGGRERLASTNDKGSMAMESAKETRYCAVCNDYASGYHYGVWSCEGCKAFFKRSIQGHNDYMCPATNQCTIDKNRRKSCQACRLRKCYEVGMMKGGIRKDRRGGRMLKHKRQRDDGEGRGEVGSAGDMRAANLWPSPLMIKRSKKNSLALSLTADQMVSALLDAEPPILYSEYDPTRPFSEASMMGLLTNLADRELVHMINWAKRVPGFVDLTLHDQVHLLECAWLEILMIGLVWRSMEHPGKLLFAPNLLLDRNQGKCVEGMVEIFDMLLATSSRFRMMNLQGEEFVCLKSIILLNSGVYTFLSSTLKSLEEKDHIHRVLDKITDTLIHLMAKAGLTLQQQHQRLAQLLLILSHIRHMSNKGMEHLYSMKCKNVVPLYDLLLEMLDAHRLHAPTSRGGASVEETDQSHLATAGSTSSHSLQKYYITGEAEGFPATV

Estrogen receptor [2] = target: T1, Estrogen receptor; experiment: Induction of ERalpha degradation in human MCF7 cells after 18 to 24 hrs by in multiplexed cell assay; type: cell-based
In short: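 MCF-7 cells were kept at 37 °C, 5% CO₂ in phenol red-free RPMI1640 with 5% charcoal-stripped FCS and 2 mmol/L glutamine. Compounds came from 10 mmol/L DMSO stocks.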

[3] = Lipophilicity, log D of the compound at pH 7.4 by shake flask method; type: physicochemical; settings: buffer
In short: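 Shake-flask measurement of logD at pH 7.4.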

[4] = Fraction unbound in Alderley Park Han Wistar rat plasma by equilibrium dialysis; type: ADME, cell-free
In short: (§1)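 Equilibrium dialysis from DMSO stock in 10% plasma, either Alderley Park Han Wistar rat plasma or human plasma.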

[5] = Fraction unbound in 10% human plasma by equilibrium dialysis; type: ADME, cell-free; settings: 10% plasma; in short: as §1
[6] = Intrinsic clearance in rat hepatocytes assessed per million cells; type: ADME, cell-based, Hepatocyte; settings: read-out: CLH
In short: (§2)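 Rate of metabolism (µl/min/10⁶ cells) measured from DMSO stock in isolated hepatocytes diluted to 1x10⁶ cells/mL.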

[7] = Intrinsic clearance in human hepatocytes assessed per million cells; type: ADME, cell-based, Hepatocyte; settings: read-out: CLH; in short: as §2
[8] = Glutathione reactivity in human liver microsomes assessed as GSH trapping ratio of compound to clozapine; type: ADME, Microsome
In short: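 Glutathione trapping in human liver microsomes, expressed as a ratio to clozapine.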

[9] = Apparent permeability in human Caco2 cells at 10 uM; type: ADME, cell-based; settings: Caco-2
In short: (§3)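 Compound at 10 μM incubated on cultured Caco-2 or MDCK cells. Permeability was measured apical-to-basolateral and basolateral-to-apical, and efflux ratio was taken as (B to A)/(A to B).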

[10] = Efflux ratio of apparent permeability in human Caco2 cells at 10 uM; type: ADME, cell-based; settings: Caco-2; in short: as §3
[11] = Apparent permeability in MDCK cells at 10 uM; type: ADME, cell-based, Canis lupus familiaris; settings: dog; in short: as §3
[12] = Efflux ratio of apparent permeability in MDCK cells at 10 uM; type: ADME, cell-based, Canis lupus familiaris; settings: dog; in short: as §3
[13] = Solubility of the compound in phosphate buffer at pH 7.4 after 24 hrs; type: physicochemical
In short: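 Solubility in aqueous phosphate buffer at pH 7.4 after 24 h at 25 °C.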

[14] = Fraction unbound in mouse plasma by equilibrium dialysis; type: ADME, cell-free
[15] = Fraction unbound in dog plasma by equilibrium dialysis; type: ADME, cell-free, Canis lupus familiaris
[16] = Clearance in rat at 0.5 mg/kg, iv or 1 mg/kg, po; type: ADME, organism-based; settings: in vivo
In short: (§4)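 Single IV dose of 0.5 mg/kg and oral dose of 1 mg/kg in rat and dog. Both routes were formulated in 5% DMSO:95% hydroxypropyl β-cyclodextrin (30% w/v), at 1 mL/kg IV and 4 mL/kg PO.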

[17] = Clearance in dog at 0.5 mg/kg, iv or 1 mg/kg, po; type: ADME, organism-based, Canis lupus familiaris; settings: in vivo; in short: as §4
[18] = Volume of distribution at steady state in rat at 0.5 mg/kg, iv or 1 mg/kg, po; type: ADME, organism-based; settings: in vivo, read-out: Vdss; in short: as §4
[19] = Volume of distribution at steady state in dog at 0.5 mg/kg, iv or 1 mg/kg, po; type: ADME, organism-based, Canis lupus familiaris; settings: in vivo, read-out: Vdss; in short: as §4
[20] = Half life in rat at 0.5 mg/kg, iv or 1 mg/kg, po; type: ADME, organism-based; settings: in vivo; in short: as §4
[21] = Half life in dog at 0.5 mg/kg, iv or 1 mg/kg, po; type: ADME, organism-based, Canis lupus familiaris; settings: in vivo; in short: as §4
[22] = Oral bioavailability in rat at 1 mg/kg; type: ADME, organism-based; settings: in vivo; in short: as §4
[23] = Oral bioavailability in dog at 1 mg/kg; type: ADME, organism-based, Canis lupus familiaris; settings: in vivo; in short: as §4
[24] = AUC in rat at 1 mg/kg, po; type: ADME, organism-based; settings: in vivo; in short: as §4
[25] = AUC in dog at 1 mg/kg, po; type: ADME, organism-based, Canis lupus familiaris; settings: in vivo; in short: as §4
Cytochrome P450 2C9 = Cytochrome P450 2C9 (Homo sapiens, UniProt P11712); experiment: Inhibition of CYP2C9 in human liver microsomes; type: ADME
In short: (§5)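 High-throughput human liver microsome assay across a panel of five CYP isoforms, giving IC50.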

Cytochrome P450 3A4 = Cytochrome P450 3A4 (Homo sapiens, UniProt P08684); experiment: Inhibition of CYP3A4 in human liver microsomes; type: ADME; in short: as §5
[26] = target: Voltage-gated inwardly rectifying potassium channel KCNH2 (Homo sapiens, UniProt Q12809); experiment: Inhibition of human ERG by plate based planar patch clamp assay
Cytochrome P450 1A2 = target: T2, Cytochrome P450 1A2 (Homo sapiens, UniProt P05177); experiment: Inhibition of CYP1A2 in human liver microsomes; type: ADME; in short: as §5
T2 sequence (P05177 whole entry): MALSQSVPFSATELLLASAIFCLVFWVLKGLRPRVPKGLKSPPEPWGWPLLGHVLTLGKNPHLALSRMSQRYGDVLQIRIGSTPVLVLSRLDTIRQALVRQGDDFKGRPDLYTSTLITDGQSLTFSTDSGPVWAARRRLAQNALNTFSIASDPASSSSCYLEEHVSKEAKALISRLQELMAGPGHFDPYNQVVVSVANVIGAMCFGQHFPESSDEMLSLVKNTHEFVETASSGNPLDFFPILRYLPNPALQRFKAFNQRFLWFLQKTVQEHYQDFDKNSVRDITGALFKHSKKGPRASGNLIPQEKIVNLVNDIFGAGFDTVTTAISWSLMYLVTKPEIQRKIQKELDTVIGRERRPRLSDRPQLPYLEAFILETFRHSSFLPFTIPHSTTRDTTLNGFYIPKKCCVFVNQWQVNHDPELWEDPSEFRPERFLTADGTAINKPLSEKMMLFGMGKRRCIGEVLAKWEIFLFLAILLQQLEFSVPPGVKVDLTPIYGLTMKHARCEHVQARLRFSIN

Cytochrome P450 2C19 = Cytochrome P450 2C19 (Homo sapiens, UniProt P33261); experiment: Inhibition of CYP2C19 in human liver microsomes; type: ADME; in short: as §5
Cytochrome P450 2D6 = Cytochrome P450 2D6 (Homo sapiens, UniProt P10635); experiment: Inhibition of CYP2D6 in human liver microsomes; type: ADME; in short: as §5
[27] = Intrinsic clearance in dog hepatocytes assessed per million cells; type: ADME, cell-based, Canis lupus familiaris, Hepatocyte; settings: read-out: CLH; in short: as §2

Cytochrome P450 3A4, sequence (P08684 whole entry): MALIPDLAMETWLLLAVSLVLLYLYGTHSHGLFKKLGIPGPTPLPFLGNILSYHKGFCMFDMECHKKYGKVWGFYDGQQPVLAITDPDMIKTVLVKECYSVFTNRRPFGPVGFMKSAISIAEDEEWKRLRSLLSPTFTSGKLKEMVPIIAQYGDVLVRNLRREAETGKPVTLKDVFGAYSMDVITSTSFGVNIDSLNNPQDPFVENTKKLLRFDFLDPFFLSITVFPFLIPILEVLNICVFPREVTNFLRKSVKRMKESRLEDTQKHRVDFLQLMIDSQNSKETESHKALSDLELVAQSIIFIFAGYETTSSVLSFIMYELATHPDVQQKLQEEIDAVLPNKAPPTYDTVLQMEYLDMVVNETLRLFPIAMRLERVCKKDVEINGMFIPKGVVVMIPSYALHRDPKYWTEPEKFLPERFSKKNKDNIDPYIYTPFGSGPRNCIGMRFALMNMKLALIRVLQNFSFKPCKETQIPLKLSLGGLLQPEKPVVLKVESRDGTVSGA
Cytochrome P450 2C19, sequence (P33261 whole entry): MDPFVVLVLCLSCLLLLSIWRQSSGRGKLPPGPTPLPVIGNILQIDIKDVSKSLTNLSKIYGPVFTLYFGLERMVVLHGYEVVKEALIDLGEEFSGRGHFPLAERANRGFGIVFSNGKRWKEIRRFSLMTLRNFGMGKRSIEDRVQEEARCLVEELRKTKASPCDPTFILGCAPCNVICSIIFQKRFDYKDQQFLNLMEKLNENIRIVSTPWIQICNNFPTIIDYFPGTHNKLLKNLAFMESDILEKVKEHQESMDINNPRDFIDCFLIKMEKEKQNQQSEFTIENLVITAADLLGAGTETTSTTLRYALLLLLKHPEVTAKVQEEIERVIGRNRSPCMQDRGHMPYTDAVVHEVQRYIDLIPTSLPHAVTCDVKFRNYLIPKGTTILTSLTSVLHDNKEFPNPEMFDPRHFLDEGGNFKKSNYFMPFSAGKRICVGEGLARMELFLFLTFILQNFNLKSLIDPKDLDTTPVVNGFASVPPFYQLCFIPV
Voltage-gated inwardly rectifying potassium channel KCNH2, sequence (Q12809 whole entry): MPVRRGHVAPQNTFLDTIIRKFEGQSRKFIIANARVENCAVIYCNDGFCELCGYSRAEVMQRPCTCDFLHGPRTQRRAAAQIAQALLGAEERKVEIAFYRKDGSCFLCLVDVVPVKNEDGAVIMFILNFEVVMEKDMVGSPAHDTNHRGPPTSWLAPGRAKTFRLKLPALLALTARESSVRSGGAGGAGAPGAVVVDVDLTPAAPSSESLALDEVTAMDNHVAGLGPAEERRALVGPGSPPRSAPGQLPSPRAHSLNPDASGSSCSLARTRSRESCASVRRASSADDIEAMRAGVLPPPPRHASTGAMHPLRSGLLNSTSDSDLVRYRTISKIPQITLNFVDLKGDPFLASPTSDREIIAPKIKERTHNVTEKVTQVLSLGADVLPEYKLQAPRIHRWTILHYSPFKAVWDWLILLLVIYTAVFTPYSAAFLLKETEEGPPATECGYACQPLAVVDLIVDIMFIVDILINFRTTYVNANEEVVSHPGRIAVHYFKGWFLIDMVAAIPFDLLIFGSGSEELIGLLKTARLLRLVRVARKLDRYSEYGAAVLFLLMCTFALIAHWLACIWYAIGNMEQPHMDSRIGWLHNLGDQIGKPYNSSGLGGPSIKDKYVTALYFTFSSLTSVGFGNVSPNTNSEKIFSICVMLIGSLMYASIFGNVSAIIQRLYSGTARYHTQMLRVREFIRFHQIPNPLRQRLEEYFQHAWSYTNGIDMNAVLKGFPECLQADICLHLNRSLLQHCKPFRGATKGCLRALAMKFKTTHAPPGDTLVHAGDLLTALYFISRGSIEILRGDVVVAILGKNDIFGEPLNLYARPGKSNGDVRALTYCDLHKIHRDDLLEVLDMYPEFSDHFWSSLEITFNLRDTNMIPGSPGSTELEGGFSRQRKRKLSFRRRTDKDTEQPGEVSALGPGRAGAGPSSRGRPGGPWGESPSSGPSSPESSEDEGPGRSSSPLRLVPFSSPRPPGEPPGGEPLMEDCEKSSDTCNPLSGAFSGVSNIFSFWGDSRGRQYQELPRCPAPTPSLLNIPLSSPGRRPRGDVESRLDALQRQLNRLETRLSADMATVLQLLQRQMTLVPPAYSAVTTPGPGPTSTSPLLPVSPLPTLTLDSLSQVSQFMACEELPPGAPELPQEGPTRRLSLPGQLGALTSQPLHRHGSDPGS
Cytochrome P450 2D6, sequence (P10635 whole entry): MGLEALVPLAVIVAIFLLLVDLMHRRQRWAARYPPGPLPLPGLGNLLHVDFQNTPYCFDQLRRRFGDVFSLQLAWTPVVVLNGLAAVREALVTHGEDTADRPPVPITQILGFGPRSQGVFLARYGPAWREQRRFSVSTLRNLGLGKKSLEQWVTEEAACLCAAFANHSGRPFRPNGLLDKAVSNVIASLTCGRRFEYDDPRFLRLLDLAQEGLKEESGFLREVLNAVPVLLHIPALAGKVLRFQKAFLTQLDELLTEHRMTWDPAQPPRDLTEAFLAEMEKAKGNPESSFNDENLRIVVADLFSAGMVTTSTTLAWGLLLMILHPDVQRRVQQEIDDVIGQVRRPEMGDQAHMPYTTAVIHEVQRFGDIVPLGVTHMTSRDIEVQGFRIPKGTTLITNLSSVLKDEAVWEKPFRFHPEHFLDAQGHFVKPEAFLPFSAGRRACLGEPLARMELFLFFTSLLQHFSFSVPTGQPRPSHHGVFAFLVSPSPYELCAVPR
Cytochrome P450 2C9, sequence (P11712 whole entry, canonical isoform): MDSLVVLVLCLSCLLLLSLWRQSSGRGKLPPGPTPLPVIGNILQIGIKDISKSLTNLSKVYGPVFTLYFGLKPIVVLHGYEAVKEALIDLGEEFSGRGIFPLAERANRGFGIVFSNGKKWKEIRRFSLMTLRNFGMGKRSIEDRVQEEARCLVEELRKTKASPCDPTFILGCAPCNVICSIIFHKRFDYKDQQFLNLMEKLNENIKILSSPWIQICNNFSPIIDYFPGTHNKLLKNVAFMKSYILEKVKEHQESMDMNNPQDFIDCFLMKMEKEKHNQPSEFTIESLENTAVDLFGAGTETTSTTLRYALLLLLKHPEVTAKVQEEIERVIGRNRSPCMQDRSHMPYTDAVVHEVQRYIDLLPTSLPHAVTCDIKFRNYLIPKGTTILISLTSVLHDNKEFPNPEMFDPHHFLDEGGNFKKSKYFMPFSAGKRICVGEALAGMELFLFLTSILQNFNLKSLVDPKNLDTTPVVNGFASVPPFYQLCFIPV

SMILES: COc1cc(/C=C/C(=O)O)ccc1[C@@H]1c2ccc3[nH]ncc3c2C[C@@H](C)N1CC(C)(C)F
IC50 (Estrogen receptor [1]): 1.58 nM
IC50 (Estrogen receptor [2]): 0.631 nM
logD [3]: 2.2
fraction unbound [4]: 0.046
fraction unbound [5]: 0.0098
hepatocyte CLint [6]: 17 µL/min/1e6 cells
hepatocyte CLint [7]: 6 µL/min/1e6 cells
Ratio [8]: < 0.04

SMILES: CC(C)CN1CCc2c(ccc3[nH]ncc23)[C@H]1c1ccc(/C=C/C(=O)O)cc1
IC50 (Estrogen receptor [1]): 25.1 nM
IC50 (Estrogen receptor [2]): 6.31 nM
logD [3]: 1.9
fraction unbound [4]: 0.036
fraction unbound [5]: 0.07
hepatocyte CLint [6]: 10 µL/min/1e6 cells
hepatocyte CLint [7]: 51 µL/min/1e6 cells
Ratio [8]: < 0.04

SMILES: CC(C)CN1[C@H](c2c(F)cc(/C=C/C(=O)O)cc2F)c2ccc3[nH]ncc3c2C[C@H]1C
IC50 (Estrogen receptor [1]): 1.26 nM
IC50 (Estrogen receptor [2]): 0.794 nM
logD [3]: 3
fraction unbound [4]: 0.0052
fraction unbound [5]: 0.0048
hepatocyte CLint [6]: 19 µL/min/1e6 cells
hepatocyte CLint [7]: 22 µL/min/1e6 cells
Ratio [8]: < 0.04

SMILES: C[C@@H]1Cc2c(ccc3[nH]ncc23)[C@@H](c2ccc(/C=C/C(=O)O)cc2)N1CC(C)(C)F
IC50 (Estrogen receptor [1]): 1.58 nM
IC50 (Estrogen receptor [2]): 0.316 nM
logD [3]: 2.9
fraction unbound [4]: 0.015
fraction unbound [5]: 0.0087
hepatocyte CLint [6]: 8 µL/min/1e6 cells
hepatocyte CLint [7]: 78 µL/min/1e6 cells

The next molecules have a lower IC50 (Estrogen receptor [1]) than those just listed; values first:

IC50 (Estrogen receptor [1]): 0.501 nM
IC50 (Estrogen receptor [2]): 0.316 nM
logD [3]: 2.6
fraction unbound [5]: 0.012
hepatocyte CLint [6]: 22 µL/min/1e6 cells
hepatocyte CLint [7]: 5 µL/min/1e6 cells
SMILES: COc1cc(/C=C/C(=O)O)c(F)cc1[C@@H]1c2ccc3[nH]ncc3c2C[C@@H](C)N1CC(C)(F)F

IC50 (Estrogen receptor [1]): 0.398 nM
IC50 (Estrogen receptor [2]): 0.398 nM
logD [3]: 2.3
fraction unbound [4]: 0.013
fraction unbound [5]: 0.011
hepatocyte CLint [6]: 18 µL/min/1e6 cells
hepatocyte CLint [7]: 8 µL/min/1e6 cells
Papp at 10 µM [9]: 5.8 ×10⁻⁶ cm/s
efflux ratio at 10 µM [10]: 2.6
Papp at 10 µM [11]: 10 ×10⁻⁶ cm/s
efflux ratio at 10 µM [12]: 1.3
solubility at 24 h [13]: 760 µM (≈ 340 µg/mL)
fraction unbound [14]: 0.021
fraction unbound [15]: 0.0062
clearance [16]: 26 mL/min/kg
clearance [17]: 5.4 mL/min/kg
Vd [18]: 1.6 L/kg
Vd [19]: 0.63 L/kg
half-life [20]: 3.7 h
half-life [21]: 4.8 h
bioavailability [22]: 16%
bioavailability [23]: 36%
AUC [24]: 0.57 µM·h
AUC [25]: 3 µM·h
Ratio [8]: < 0.04
IC50 (Cytochrome P450 2C9): 6600 nM
IC50 (Cytochrome P450 3A4): > 30000 nM
IC50 (Cytochrome P450 1A2): > 30000 nM
IC50 (Cytochrome P450 2C19): > 30000 nM
IC50 (Cytochrome P450 2D6): > 30000 nM
hepatocyte CLint [27]: 7.1 µL/min/1e6 cells
SMILES: C[C@@H]1Cc2c(ccc3[nH]ncc23)[C@@H](c2c(F)cc(/C=C/C(=O)O)cc2F)N1CC(C)(F)F
IC50 [26]: > 100000 nM

IC50 (Estrogen receptor [1]): 0.316 nM
IC50 (Estrogen receptor [2]): 0.2 nM
logD [3]: 2.8
fraction unbound [5]: 0.007
hepatocyte CLint [6]: 32 µL/min/1e6 cells
hepatocyte CLint [7]: 6 µL/min/1e6 cells
SMILES: COc1cc(/C=C/C(=O)O)cc(F)c1[C@@H]1c2ccc3[nH]ncc3c2C[C@@H](C)N1CC(C)(F)F

IC50 (Estrogen receptor [1]): 0.316 nM
IC50 (Estrogen receptor [2]): 0.794 nM
logD [3]: 3
fraction unbound [4]: 0.0076
fraction unbound [5]: 0.0027
hepatocyte CLint [6]: 20 µL/min/1e6 cells
hepatocyte CLint [7]: 6 µL/min/1e6 cells
SMILES: C[C@@H]1Cc2c(ccc3[nH]ncc23)[C@@](C)(c2c(F)cc(/C=C/C(=O)O)cc2F)N1CC(C)(F)F

Reference: ChEMBL document CHEMBL4368914, “Tricyclic Indazoles-A Novel Class of Selective Estrogen Receptor Degrader Antagonists” (J Med Chem, 2019)
